Test results reported in ChEMBL document CHEMBL4028848, “Discovery of N-{4-[5-(4-Fluorophenyl)-3-methyl-2-methylsulfanyl-3H-imidazol-4-yl]-pyridin-2-yl}-acetamide (CBS-3595), a Dual p38α MAPK/PDE-4 Inhibitor with Activity against TNFα-Related Diseases” (J Med Chem, 2017).
Values joined by “and” are separate entries in the source; they are usually repeats but may differ in a detail not shown here. Equal entries are not always repeated. Active and inactive are the calls of the source. The calls are words filed in the database; no cut-off is given here.

Key:
[1] = molecular target: Mitogen-activated protein kinase 8 (Homo sapiens) (UniProt P45983); assay: Inhibition of human recombinant full length N-terminal His6 tagged JNK1 expressed in Sf21 cells at 10 uM relative to control
[2] = AUC (0 to t) in Wistar rat at 30 mg/kg, po administered as single dose via gavage by LC-MS/MS analysis; type: ADME, organism-based; conditions: in vivo
How it was run: (§1)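 Male and female Wistar rats received a single oral gavage of 30 mg/kg. Parameters are given as the mean of the two sexes.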

Rattus norvegicus [3] = assay: Toxicity in Wistar rat assessed as effect on liver enzyme at 100 to 2500 mg/kg, po administered for 48 hrs followed by administration of 300 mg/kg, bid for 7 days starting 8 hrs interval between first and second dose measured after 7 days; type: organism-based; conditions: in vivo, 168 h
How it was run: (§2)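 Wistar rats, maximum-tolerated-dose estimate in two steps. Step one: single oral doses of 100 (n = 1), 500 (n = 1) and 2500 mg/kg (n = 3), with clinical signs watched for 48 h. Step two: 300 mg/kg (n = 5) twice daily for 7 days, second dose 8 h after the first. After 7 days, body weight gain, blood cell number and composition, liver enzymes, and macroscopic liver and spleen were recorded.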

Rattus norvegicus [4] = assay: Toxicity in Wistar rat assessed as change in body weight at 100 to 2500 mg/kg, po administered for 48 hrs followed by administration of 300 mg/kg, bid for 7 days starting 8 hrs interval between first and second dose measured after 7 days; type: organism-based; conditions: in vivo, 168 h; how it was run: as §2
Rattus norvegicus [5] = assay: Toxicity in Wistar rat assessed as effect on composition of blood cells at 100 to 2500 mg/kg, po administered for 48 hrs followed by administration of 300 mg/kg, bid for 7 days starting 8 hrs interval between first and second dose measured after 7 days; type: organism-based; conditions: in vivo, 168 h; how it was run: as §2
[6] = Cmax in Wistar rat at 30 mg/kg, po administered as single dose via gavage by LC-MS/MS analysis; type: ADME, organism-based; parameters: dose 30 mg/kg, route oral; conditions: in vivo; how it was run: as §1
[7] = molecular target: Mitogen-activated protein kinase 10 (Homo sapiens) (UniProt P53779); assay: Inhibition of human recombinant full length N-terminal His6 tagged JNK3 expressed in Sf21 cells at 10 uM relative to control
CYP1A2 = CYP1A2 (Homo sapiens, UniProt P05177); assay: Inhibition of CYP1A2 (unknown origin) at 10 uM by fluorimetric assay relative to control; type: ADME
How it was run: (§3)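 CYP1A2, CYP2C9, CYP2C19, CYP3A4 and CYP2D6 were tested as a panel for cytochrome P450 interaction.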

CYP2C9 = CYP2C9 (Homo sapiens, UniProt P11712); assay: Inhibition of CYP2C9 (unknown origin) at 10 uM by fluorimetric assay relative to control; type: ADME; how it was run: as §3
[8] = Half life in Wistar rat at 30 mg/kg, po administered as single dose via gavage by LC-MS/MS analysis; type: ADME, organism-based; conditions: in vivo
How it was run: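 Single oral gavage dose of 30 mg/kg given to male and female Wistar rats. PK parameters are reported as the mean of males and females.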

[9] = Tmax in Wistar rat at 30 mg/kg, po administered as single dose via gavage by LC-MS/MS analysis; type: ADME, organism-based; conditions: in vivo
How it was run: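 Male and female Wistar rats each received a single 30 mg/kg oral gavage dose. Tmax is the mean of males and females.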

CYP2D6 = CYP2D6 (Homo sapiens, UniProt P10635); assay: Inhibition of CYP2D6 (unknown origin) at 10 uM by fluorimetric assay relative to control; type: ADME; how it was run: as §3
Mus musculus [10] = assay: Toxicity in DBA/1 mouse model of collagen-induced arthritis at 50 mg/kg, bid administered on day 22 post second injection of type 2 collagen; type: organism-based; conditions: in vivo
How it was run: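 Male DBA/1 mice with collagen-induced arthritis were dosed at 50 mg/kg b.i.d. starting on day 22, 1 day after the type II collagen boost. Animals were monitored for signs of toxicity, including body weight loss relative to controls.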

Rattus norvegicus [11] = assay: Toxicity in Wistar rat assessed as effect on microscopic appearance of spleen at 100 to 2500 mg/kg, po administered for 48 hrs followed by administration of 300 mg/kg, bid for 7 days starting 8 hrs interval between first and second dose measured after 7 days; type: organism-based; conditions: in vivo, 168 h
Mus musculus [12] = assay: Antiarthritic activity in DBA/1 mouse assessed as decrease in collagen-induced arthritic score at 50 mg/kg, bid administered on day 22 post second injection of type 2 collagen; type: functional, organism-based
How it was run: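 Collagen-induced arthritis in male DBA/1 mice. Dosing at 50 mg/kg b.i.d. began on day 22, one day after the second (boost) injection of type II collagen.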

Rattus norvegicus [13] = assay: Toxicity in Wistar rat assessed as effect on number of blood cells at 100 to 2500 mg/kg, po administered for 48 hrs followed by administration of 300 mg/kg, bid for 7 days starting 8 hrs interval between first and second dose measured after 7 days; type: organism-based; conditions: in vivo, 168 h; how it was run: as §2
CYP3A4 = CYP3A4 (Homo sapiens, UniProt P08684); assay: Inhibition of CYP3A4 (unknown origin) at 10 uM by fluorimetric assay relative to control; type: ADME; how it was run: as §3
Mus musculus [14] = assay: Protection against LPS/galactosamine-induced endotoxemia in Balb/c mouse assessed as inhibition of plasma TNFalpha level at 10 mg/kg, po pretreated for 1 hr followed by LPS/galactosamine addition measured after 90 mins relative to control; type: functional
[15] = molecular target: Mitogen-activated protein kinase 11 (Homo sapiens) (UniProt Q15759); assay: Inhibition of p38beta (unknown origin) at 10 uM relative to control
[16] = molecular target: Mitogen-activated protein kinase 9 (Homo sapiens) (UniProt P45984); assay: Inhibition of human recombinant full length N-terminal His6 tagged JNK2 expressed in Sf21 cells at 10 uM relative to control
Rattus norvegicus [17] = assay: Toxicity in Wistar rat assessed as effect on microscopic appearance of liver at 100 to 2500 mg/kg, po administered for 48 hrs followed by administration of 300 mg/kg, bid for 7 days starting 8 hrs interval between first and second dose measured after 7 days; type: organism-based; conditions: in vivo, 168 h
CYP2C19 = CYP2C19 (Homo sapiens, UniProt P33261); assay: Inhibition of CYP2C19 (unknown origin) at 10 uM by fluorimetric assay relative to control; type: ADME; how it was run: as §3
Rattus norvegicus [18] = assay: In vivo inhibition of P38 MAPKalpha in Lewis rat assessed as decrease in LPS-stimulated TNFalpha level in serum at 10 mg/kg, po pretreated for 1 hr followed by LPS addition measured after 1.5 hrs post dose relative to control; type: functional
How it was run: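 Lewis rats, n = 8/group: females dosed orally at 10 mg/kg at −1, −3 or −5 h relative to LPS challenge, plus one male group dosed at −1 h. Male and female vehicle controls were given at −1 h. Serum TNFα was measured after LPS and compared with vehicle.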

Homo sapiens = organism: Homo sapiens; assay: Inhibition of PDE4 in human U937 cells assessed as [3H]cAMP hydrolysis at 10 uM relative to control; type: cell-based
Rattus norvegicus [19] = assay: Toxicity in Wistar rat assessed as death at 100 to 2500 mg/kg, po administered for 48 hrs followed by administration of 300 mg/kg, bid for 7 days with 8 hrs interval between first and second dose measured after 7 days; type: organism-based; conditions: in vivo, 168 h; how it was run: as §2
[20] = Ratio of Cmax in Wistar rat at 30 mg/kg, po administered as single dose via gavage to IC50 for P38 MAPKalpha in LPS-stimulated human whole blood assessed as decrease in TNFalpha level
[21] = Fraction unbound in human plasma at 5 uM by equilibrium dialysis relative to control; type: ADME, cell-free
[22] = molecular target: Voltage-gated inwardly rectifying potassium channel KCNH2 (Homo sapiens, UniProt Q12809); assay: Inhibition of human ERG expressed in HEK293 cells by patch clamp method; type: cell-based
Rattus norvegicus [23] = assay: Protection against LPS-induced endotoxemia in Wistar rat assessed as inhibition of plasma TNFalpha level at 10 mg/kg, po pretreated for 1 hr followed by LPS addition measured after 90 mins relative to control; type: functional
Liver [24] = assay: Drug level in human liver microsomes treated with CBS-3595 at 10 to 100 uM; type: ADME, microsome
How it was run: (§4)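 Test compound incubated at 10, 30 and 100 μM with liver microsomes from rat, Cynomolgus monkey or human, and metabolites monitored.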

Liver [25] = assay: Drug level in rat liver microsomes treated with CBS-3595 at 10 to 100 uM; type: ADME, microsome; how it was run: as §4
[26] = Drug level in cynomolgus monkey liver microsomes treated with CBS-3595 at 10 to 100 uM; type: ADME, Macaca fascicularis, microsome; how it was run: as §4
Rattus norvegicus [27] = assay: Antiarthritic activity in Lewis rat assessed as collagen oligomeric matrix protein level in serum at 1 mg/kg, po qd administered for 10 days (Rbv = 0.17 +/- 0.02 U/l); type: functional
How it was run: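 Collagen-induced arthritis in male Lewis rats (5–6 per group). Groups received vehicle, dexamethasone 1 mg/kg, test item 50 mg/kg once daily, or 25 mg/kg twice daily for 10 days. Body weight, arthritic score and paw volume were monitored, and serum COMP was measured at the end.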

[28] = molecular target: Mitogen-activated protein kinase 14 (Homo sapiens, UniProt Q16539); assay: Inhibition of p38alpha MAPK (unknown origin) at 1 uM relative to control

Chain of Voltage-gated inwardly rectifying potassium channel KCNH2 (Q12809 whole entry): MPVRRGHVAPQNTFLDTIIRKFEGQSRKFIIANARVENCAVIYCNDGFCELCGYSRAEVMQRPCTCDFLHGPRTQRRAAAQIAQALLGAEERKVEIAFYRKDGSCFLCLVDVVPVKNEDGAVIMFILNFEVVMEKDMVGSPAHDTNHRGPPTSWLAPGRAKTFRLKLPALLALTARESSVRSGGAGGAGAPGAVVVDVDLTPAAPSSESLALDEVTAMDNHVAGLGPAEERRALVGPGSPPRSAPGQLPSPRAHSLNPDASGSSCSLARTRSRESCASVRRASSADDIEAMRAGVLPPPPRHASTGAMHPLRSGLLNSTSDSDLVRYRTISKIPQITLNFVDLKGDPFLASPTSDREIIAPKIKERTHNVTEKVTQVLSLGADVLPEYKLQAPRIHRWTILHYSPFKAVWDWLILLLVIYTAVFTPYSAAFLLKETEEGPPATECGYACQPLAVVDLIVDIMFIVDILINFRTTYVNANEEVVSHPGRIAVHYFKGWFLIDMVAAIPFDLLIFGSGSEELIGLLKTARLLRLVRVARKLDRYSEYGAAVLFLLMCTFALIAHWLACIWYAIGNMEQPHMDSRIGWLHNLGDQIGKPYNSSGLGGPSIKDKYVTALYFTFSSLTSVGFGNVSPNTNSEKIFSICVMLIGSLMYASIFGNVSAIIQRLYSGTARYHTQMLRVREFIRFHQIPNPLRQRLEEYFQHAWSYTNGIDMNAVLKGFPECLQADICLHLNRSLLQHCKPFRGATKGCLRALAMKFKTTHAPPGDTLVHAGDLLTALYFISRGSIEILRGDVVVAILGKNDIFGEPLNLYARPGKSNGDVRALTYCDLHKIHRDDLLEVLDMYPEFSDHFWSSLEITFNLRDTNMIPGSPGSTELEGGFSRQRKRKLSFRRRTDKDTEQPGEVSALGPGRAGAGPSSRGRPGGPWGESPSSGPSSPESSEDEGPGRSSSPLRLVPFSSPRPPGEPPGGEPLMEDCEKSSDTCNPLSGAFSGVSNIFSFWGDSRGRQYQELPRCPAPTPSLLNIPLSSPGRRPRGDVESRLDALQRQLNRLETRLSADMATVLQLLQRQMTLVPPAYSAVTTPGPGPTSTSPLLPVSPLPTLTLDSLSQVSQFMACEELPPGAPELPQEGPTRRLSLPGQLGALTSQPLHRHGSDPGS
Chain of CYP1A2 (P05177 whole entry): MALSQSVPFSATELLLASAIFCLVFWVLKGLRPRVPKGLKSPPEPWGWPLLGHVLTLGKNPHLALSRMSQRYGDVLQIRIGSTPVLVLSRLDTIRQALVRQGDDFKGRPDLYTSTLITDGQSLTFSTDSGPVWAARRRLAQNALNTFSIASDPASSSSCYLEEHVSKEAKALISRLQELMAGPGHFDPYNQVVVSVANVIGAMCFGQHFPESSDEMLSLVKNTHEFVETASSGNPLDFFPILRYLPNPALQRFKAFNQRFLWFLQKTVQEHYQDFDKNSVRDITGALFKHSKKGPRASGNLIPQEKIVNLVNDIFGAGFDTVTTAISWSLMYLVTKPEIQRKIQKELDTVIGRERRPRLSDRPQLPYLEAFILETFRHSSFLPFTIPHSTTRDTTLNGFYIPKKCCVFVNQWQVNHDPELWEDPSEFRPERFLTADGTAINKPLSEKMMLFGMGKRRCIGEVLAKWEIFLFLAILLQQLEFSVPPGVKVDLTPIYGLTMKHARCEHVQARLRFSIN
Chain of Mitogen-activated protein kinase 11 (Homo sapiens) (Q15759 whole entry): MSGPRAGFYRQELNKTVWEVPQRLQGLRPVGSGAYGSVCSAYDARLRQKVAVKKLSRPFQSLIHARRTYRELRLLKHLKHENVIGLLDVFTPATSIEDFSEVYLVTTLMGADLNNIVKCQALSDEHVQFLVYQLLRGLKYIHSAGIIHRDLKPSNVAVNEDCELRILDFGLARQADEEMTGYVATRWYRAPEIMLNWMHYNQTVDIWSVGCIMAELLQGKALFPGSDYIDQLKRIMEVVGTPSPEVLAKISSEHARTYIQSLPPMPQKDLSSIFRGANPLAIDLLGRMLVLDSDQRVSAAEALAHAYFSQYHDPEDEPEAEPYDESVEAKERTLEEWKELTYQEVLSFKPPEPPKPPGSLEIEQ
Chain of CYP3A4 (P08684 whole entry): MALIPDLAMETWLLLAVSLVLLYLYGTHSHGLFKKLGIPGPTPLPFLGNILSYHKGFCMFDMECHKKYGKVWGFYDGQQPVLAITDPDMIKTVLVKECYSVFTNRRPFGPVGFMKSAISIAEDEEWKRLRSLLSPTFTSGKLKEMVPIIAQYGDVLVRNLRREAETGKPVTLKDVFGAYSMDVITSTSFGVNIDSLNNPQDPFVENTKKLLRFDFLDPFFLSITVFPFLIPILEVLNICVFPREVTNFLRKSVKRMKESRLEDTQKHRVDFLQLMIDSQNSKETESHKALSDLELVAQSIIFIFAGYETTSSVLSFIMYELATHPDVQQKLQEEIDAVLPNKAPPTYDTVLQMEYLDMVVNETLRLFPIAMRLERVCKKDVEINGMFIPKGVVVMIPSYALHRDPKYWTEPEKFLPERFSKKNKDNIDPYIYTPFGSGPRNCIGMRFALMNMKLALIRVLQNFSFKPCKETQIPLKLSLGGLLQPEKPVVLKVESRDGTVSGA
Chain of Mitogen-activated protein kinase 10 (Homo sapiens) (P53779 whole entry): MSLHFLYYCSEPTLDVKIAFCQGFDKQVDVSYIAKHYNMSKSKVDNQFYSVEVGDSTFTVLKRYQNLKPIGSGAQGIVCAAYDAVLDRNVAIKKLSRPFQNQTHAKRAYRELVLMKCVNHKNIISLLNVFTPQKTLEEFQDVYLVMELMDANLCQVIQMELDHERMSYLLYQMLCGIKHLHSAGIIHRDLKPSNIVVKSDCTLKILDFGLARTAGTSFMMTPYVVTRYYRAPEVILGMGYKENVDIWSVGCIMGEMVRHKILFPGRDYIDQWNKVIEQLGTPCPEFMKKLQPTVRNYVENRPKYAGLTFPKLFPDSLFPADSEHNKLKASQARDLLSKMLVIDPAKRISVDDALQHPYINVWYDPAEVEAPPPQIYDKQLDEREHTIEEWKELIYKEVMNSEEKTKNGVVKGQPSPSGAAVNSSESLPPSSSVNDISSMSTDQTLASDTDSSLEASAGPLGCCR
Chain of CYP2C19 (P33261 whole entry): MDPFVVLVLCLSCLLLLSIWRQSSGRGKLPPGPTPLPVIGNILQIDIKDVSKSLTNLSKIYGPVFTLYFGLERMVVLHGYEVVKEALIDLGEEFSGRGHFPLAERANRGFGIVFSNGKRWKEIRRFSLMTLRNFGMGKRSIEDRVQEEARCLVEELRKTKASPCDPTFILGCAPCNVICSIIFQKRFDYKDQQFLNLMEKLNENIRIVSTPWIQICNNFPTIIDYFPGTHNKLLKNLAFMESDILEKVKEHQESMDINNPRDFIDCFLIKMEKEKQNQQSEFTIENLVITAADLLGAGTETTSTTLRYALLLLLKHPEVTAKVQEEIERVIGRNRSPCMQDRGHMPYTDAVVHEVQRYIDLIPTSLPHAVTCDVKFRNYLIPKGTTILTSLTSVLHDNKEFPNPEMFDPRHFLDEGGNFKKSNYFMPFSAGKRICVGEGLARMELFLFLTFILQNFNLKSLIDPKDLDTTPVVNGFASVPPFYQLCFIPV
Chain of CYP2C9 (P11712 whole entry): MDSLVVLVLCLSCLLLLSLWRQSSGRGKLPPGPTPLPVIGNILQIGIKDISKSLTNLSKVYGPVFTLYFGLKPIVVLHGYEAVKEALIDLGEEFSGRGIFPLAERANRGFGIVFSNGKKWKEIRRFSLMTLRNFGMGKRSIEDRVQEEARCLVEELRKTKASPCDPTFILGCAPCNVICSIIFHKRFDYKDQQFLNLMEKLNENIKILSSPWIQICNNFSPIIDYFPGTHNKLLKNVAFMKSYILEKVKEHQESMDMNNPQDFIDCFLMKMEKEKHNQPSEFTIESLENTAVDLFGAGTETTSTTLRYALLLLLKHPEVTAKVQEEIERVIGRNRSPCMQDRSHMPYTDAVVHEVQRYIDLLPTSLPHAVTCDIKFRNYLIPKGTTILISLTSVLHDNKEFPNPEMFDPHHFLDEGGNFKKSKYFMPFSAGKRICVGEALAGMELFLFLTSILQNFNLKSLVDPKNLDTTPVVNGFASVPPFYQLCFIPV
Chain of CYP2D6 (P10635 whole entry): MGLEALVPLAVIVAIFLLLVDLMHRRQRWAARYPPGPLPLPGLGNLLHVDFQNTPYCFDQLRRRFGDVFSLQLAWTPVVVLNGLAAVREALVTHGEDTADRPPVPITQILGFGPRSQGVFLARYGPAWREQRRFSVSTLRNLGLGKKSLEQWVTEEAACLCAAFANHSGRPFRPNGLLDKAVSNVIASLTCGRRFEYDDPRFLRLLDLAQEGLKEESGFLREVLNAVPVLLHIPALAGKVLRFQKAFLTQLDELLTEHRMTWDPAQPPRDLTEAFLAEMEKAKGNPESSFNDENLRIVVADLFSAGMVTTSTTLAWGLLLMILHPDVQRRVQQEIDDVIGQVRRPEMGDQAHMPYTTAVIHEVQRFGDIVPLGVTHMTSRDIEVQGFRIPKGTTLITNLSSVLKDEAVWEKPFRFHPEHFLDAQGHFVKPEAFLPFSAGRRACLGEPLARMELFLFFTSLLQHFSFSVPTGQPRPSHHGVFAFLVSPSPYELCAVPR
Chain of Mitogen-activated protein kinase 8 (Homo sapiens) (P45983 whole entry): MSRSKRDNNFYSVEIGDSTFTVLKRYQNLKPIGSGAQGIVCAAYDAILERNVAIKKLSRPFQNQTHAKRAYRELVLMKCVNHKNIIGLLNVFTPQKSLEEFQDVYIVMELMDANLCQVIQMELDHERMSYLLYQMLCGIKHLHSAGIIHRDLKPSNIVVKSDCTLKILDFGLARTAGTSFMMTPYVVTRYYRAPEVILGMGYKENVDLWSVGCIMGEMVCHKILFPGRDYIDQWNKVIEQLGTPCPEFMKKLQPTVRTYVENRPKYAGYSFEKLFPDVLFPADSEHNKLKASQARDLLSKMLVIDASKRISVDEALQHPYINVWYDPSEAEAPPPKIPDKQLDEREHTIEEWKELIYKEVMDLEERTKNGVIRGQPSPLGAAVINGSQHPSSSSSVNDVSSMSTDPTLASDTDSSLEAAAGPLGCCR

Structure (SMILES) | AUC(0-t) [2] | Activity (Rattus norvegicus [3]) | Activity (Rattus norvegicus [4]) | Activity (Rattus norvegicus [5]) | Cmax [6] | inhibition [7] [%] | inhibition at 10 µM (CYP1A2) [%] | inhibition at 10 µM (CYP2C9) [%] | half-life [8] [min] | Tmax [9] [h] | inhibition at 10 µM (CYP2D6) [%] | Activity (Mus musculus [10]) | Activity (Rattus norvegicus [11]) | Activity (Mus musculus [12]) | Activity (Rattus norvegicus [13]) | inhibition at 10 µM (CYP3A4) [%] | inhibition [15] [%] | Activity (Rattus norvegicus [17]) | inhibition at 10 µM (CYP2C19) [%] | further results
CSc1nc(-c2ccc(F)cc2)c(-c2ccnc(Nc3ccccc3)c2)[nH]1 | 3710 ng·h/mL and 9.86 µM·h | Non-Toxic | Non-Toxic | Non-Toxic | 608 ng/mL and 1.61 µM | > 70 | 72 | 60 | 168 | 2 | 74.5 | Non-Toxic | Non-Toxic | Active | Non-Toxic | 16.5 | > 70 | Non-Toxic | 90 | inhibition [1]: > 70%; inhibition in vivo at 10 mg/kg (Mus musculus [14]): 60%; inhibition [16]: > 70%
CS(=O)(=O)c1nc(-c2ccc(F)cc2)c(-c2ccnc(NC3CCOCC3)c2)[nH]1 |  |  |  |  |  |  |  |  |  |  |  |  |  |  |  |  |  |  |  | inhibition in vivo at 10 mg/kg (Rattus norvegicus [18]): 21%; inhibition (Homo sapiens): 36%
CSc1nc(-c2ccc(F)cc2)c(-c2ccnc(NC(C)=O)c2)n1C | 4930 ng·h/mL and 13.8 µM·h | Non-Toxic | Non-Toxic | Non-Toxic | 738 ng/mL and 2.07 µM | > 70 | 18 | 46 | 180 | 1 | 45 | Non-Toxic | Non-Toxic | Active | Non-Toxic | -7 | > 70 | Non-Toxic | 4 | Activity (Rattus norvegicus [19]): Non-Toxic; Ratio [20]: 12.5; fraction unbound at 5 µM [21]: 0.037; IC50 [22]: 28.6 µM; inhibition (INH) ([22]; human, hek293): Dose-dependent effect; inhibition in vivo at 10 mg/kg (Rattus norvegicus [23]): 97%
Cn1c(S(C)(=O)=O)nc(-c2ccc(F)cc2)c1-c1ccnc(N)c1 |  |  |  |  |  |  |  |  |  |  |  |  |  |  |  |  |  |  |  | Drug metabolism (Liver [24]): Metabolite_Detected; Drug metabolism (Liver [25]): Metabolite_Detected; Drug metabolism [26]: Metabolite_Detected
C[C@@H]1C[C@H]2[C@@H]3CCC4=CC(=O)C=C[C@]4(C)[C@@]3(F)[C@@H](O)C[C@]2(C)[C@@]1(O)C(=O)CO [DEXAMETHASONE] |  |  |  |  |  |  |  |  |  |  |  |  |  |  |  |  |  |  |  | Activity (Rattus norvegicus [27]): 0.03 U/L
CC(=O)Nc1cc(-c2c(-c3ccc(F)cc3)nc([S@+](C)[O-])n2C)ccn1 |  |  |  |  |  |  |  |  |  |  |  |  |  |  |  |  |  |  |  | inhibition [28]: 11%
